ChEMBL document CHEMBL1123566, “Synthesis and cardiac electrophysiological activity of 2- and 3-[(substituted phenyl)alkyl]quinuclidines. Structure-activity relationships” (1987)
“And” between values parts separate entries of the source, which are not always exact repeats. Identical values can stand only once.

Legend:
[1] = organism: Canis familiaris; assay: In vitro electrophysiological evaluation in canine cardiac ventricular muscle reported as % change for conduction time(CT) at 10 uM; Minimal (<10% decrease or increase in Vmax).; assay type: functional, Canis lupus familiaris, Muscle tissue
In short: (§1)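 Canine right ventricle and papillary muscle strips in oxygenated Tyrode's solution, fitted with stimulating and recording electrodes. The extra-stimulus conduction-interval method was adapted for in vitro use. FRP and CT were read from a conduction-interval curve before and after various compound concentrations, and expressed as percent change from control. Compounds were taken from 10 mM deionized-water stock into Tyrode's. Each strip was used once as its own control.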

[2] = organism: Canis familiaris; assay: In vitro electrophysiological evaluation in canine cardiac Purkinje fibres reported as % change for action potential duration at 10 uM at 0.1-100 uM concentration range; assay type: functional, Canis lupus familiaris, Purkinje fiber
In short: (§2)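 Canine cardiac Purkinje fibres, intracellular microelectrode recording, paced at a basic cycle length of 1 s. APD95 and Vmax read simultaneously. Compound: 10 mM stock in deionized water, diluted into Tyrode's solution, tested over the stated concentration range. Each fibre used once as its own control. Result is % change from control, given at 10 µM or as the maximum with its concentration. M = <10% decrease or an increase in Vmax.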

[3] = organism: Canis familiaris; assay: In vitro electrophysiological evaluation in canine cardiac Purkinje fibres reported as % change for action potential duration at a concentration of 10 uM; assay type: functional, Canis lupus familiaris, Purkinje fiber; in short: as §2
[4] = organism: Canis familiaris; assay: In vitro electrophysiological evaluation in canine cardiac ventricular muscle reported as maximum % change for functional refractory period (FRP); concentration at which it occurred is 10 uM.; parameters: species or system Canis lupus familiaris, Muscle tissue; in short: as §1
[5] = organism: Canis familiaris; assay: In vitro electrophysiological evaluation in canine cardiac ventricular muscle reported as % change for the functional refractory period (FRP) at 10 uM; parameters: species or system Canis lupus familiaris, Muscle tissue; in short: as §1
[6] = organism: Canis familiaris; assay: In vitro electrophysiological evaluation in canine cardiac ventricular muscle reported as maximum % change for conduction time(CT); Minimal (<10% decrease or increase in […]).; assay type: functional, Canis lupus familiaris, Muscle tissue; in short: as §1
[7] = organism: Canis familiaris; assay: In vitro electrophysiological evaluation in canine cardiac Purkinje fibres reported as percent change Vmax at 10 uM at concentration range of 0.1-100 uM; Minimal (<10% decrease or increase in Vmax).; assay type: functional, organism-based; conditions: Canis lupus familiaris, Purkinje fiber; in short: as §2
[8] = organism: Canis familiaris; assay: In vitro electrophysiological activity in canine cardiac occurred is 100 uM.; assay type: functional, Canis lupus familiaris, Heart
[9] = organism: Canis familiaris; assay: In vitro electrophysiological evaluation in canine cardiac Purkinje fibres reported as maximum percent change Vmax concentration range of 0.1-100 uM; Minimal (<10% decrease or increase in Vmax).; assay type: functional; conditions: Canis lupus familiaris; Purkinje fiber; in short: as §2
[10] = organism: Canis familiaris; assay: In vitro electrophysiological evaluation in canine cardiac Purkinje fibres reported as percent change Vmax concentration range of 1-100 uM; assay type: functional; conditions: Canis lupus familiaris; Purkinje fiber
In short: (§3)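 Canine cardiac Purkinje fibers, intracellular recording, paced at a basic cycle length of 1 s. APD95 and Vmax are recorded together across cumulative concentrations. Compound is a 10 mM aqueous stock diluted into Tyrode's solution. Each fiber is used once as its own control. Readouts are percent change from control at 10 μM, and the maximum change with the concentration where it occurred.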

[11] = organism: Canis familiaris; assay: In vitro electrophysiological evaluation in canine cardiac Purkinje fibres reported as % change for action potential duration at 1-100 uM concentration range; assay type: functional, Canis lupus familiaris, Purkinje fiber; in short: as §3
[12] = organism: Canis familiaris; assay: In vitro electrophysiological evaluation in canine cardiac Purkinje fibres reported as % change for action potential duration at 0.1-100 uM concentration range; assay type: functional, Canis lupus familiaris, Purkinje fiber; in short: as §2
[13] = organism: Canis familiaris; assay: In vitro electrophysiological activity in canine cardiac Purkinje fibres given as maximum % change for action potential duration at 1 uM concentration; assay type: functional, Canis lupus familiaris, Purkinje fiber
In short: (§4)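 Canine cardiac Purkinje fibres, intracellular recording at 1 s basic cycle length, over cumulative concentration ranges. Compound 10 mM stock in deionized water diluted into Tyrode's. Each fibre used once as its own control. Value is the maximum % change from control in APD at 95% repolarization, with the concentration where it occurred; both values given if a biphasic response (>20% reversal) occurred.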

[14] = organism: Canis familiaris; assay: In vitro electrophysiological activity in canine cardiac Purkinje fibres given as maximum % change for action potential duration at 100 uM concentration; assay type: functional, Canis lupus familiaris, Purkinje fiber; in short: as §4
[15] = organism: Canis familiaris; assay: In vitro electrophysiological evaluation in canine cardiac Purkinje fibres reported as percent change Vmax concentration range of 0.1-100 uM; assay type: functional; conditions: Canis lupus familiaris; Purkinje fiber; in short: as §2
[16] = organism: Canis familiaris; assay: In vitro electrophysiological evaluation in canine cardiac Purkinje fibres reported as maximum percent change Vmax concentration range of 1-100 uM; assay type: functional; conditions: Canis lupus familiaris; Purkinje fiber; in short: as §3
[17] = organism: Canis familiaris; assay: In vitro electrophysiological activity in canine cardiac Purkinje fibres given as maximum % change for action potential duration at 0.1-100 uM concentration; assay type: functional, Canis lupus familiaris, Purkinje fiber; in short: as §4

Structure (SMILES) | CT [1] [%] | APD95 [2] [%] | APD95 [3] [%] | FRP [4] [%] | FRP [5] [%] | CT [6] [%] | Vmax [7] [%] | APD95 [8] | Vmax [9] [%] | Vmax [10] [%] | APD95 [11] [%] | APD95 [12] | APD95 [13] [%] | APD95 [14] [%] | Vmax [15] [%] | Vmax [16] [%] | APD95 [17]
Cl.O=C1C2CCN(CC2)C1CCCc1ccccc1 (configuration not stated) | <10 | 1 | -6 | 5 | 5 | <10 | < 10 | -38% and -35% | < 10 |  |  |  |  |  |  |  | 
CCN(CC)CCCCc1ccc(Cl)cc1 |  |  |  |  |  |  |  |  |  | < 10 | 21 | 38% and 27% | 25 | -15 | < 10 | -57 | 38% and 27%
